Experimental data published in ChEMBL document CHEMBL4118024, “Tannins and Tannin-Related Derivatives Enhance the (Pseudo-)Halogenating Activity of Lactoperoxidase” (J Nat Prod, 2017).

Columns and labels:
Settings in all cases: Bos taurus; call rule not given here
[1] = system: O=c1oc2c(O)c(O)cc3c(=O)oc4c(O)c(O)cc1c4c23; test: (§1) Induction of H2O2-inactivated bovine milk lactoperoxidase pseudo-halogenating activity assessed as increase in hypothiocyanate formation by measuring substrate Km using thiocyanate as substrate by Lineweaver-Burk plot
Summary of the method: (§2)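 Bovine milk LPO, lyophilized (about 80% purity), 5 nM final, in PBS (10 mM, pH 7.4) at 37 °C with 2 mM SCN−, 50 μM TNB and 80 μM H2O2. Compounds from 5 or 10 mM DMSO stocks, final 0.01–500 μM. −OSCN formation followed at 412 nm as TNB conversion to DTNB in a plate reader. KM, Vmax, kcat and specificity constant from Lineweaver–Burk plots. Mean ± SD, n = 3.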

[2] = system: Oc1cc(O)c2c(c1)O[C@@]1(c3ccc(O)c(O)c3)Oc3cc(O)c4c(c3[C@@H]2[C@H]1O)O[C@H](c1ccc(O)c(O)c1)[C@H](O)C4; test: as §1; summary of the method: as §2
[3] = system: O=C(O[C@@H]1Cc2c(O)cc(O)cc2O[C@@H]1c1cc(O)c(O)c(O)c1)c1cc(O)c(O)c(O)c1; test: as §1; summary of the method: as §2
[4] = system: O=C(/C=C/c1ccc(O)c(O)c1)O[C@@H]1C[C@](O)(C(=O)O)C[C@@H](O)[C@H]1O; test: as §1; summary of the method: as §2
COC(=O)c1cc(O)c(O)c(O)c1 [5] = test: as §1; summary of the method: as §2
[6] = system: Oc1cc(O)c2c(c1)O[C@H](c1ccc(O)c(O)c1)[C@H](O)[C@H]2c1c(O)cc(O)c2c1O[C@H](c1ccc(O)c(O)c1)[C@H](O)C2; test: as §1; summary of the method: as §2
[7] = system: O=C(OC[C@H]1O[C@@H](OC(=O)c2cc(O)c(O)c(O)c2)[C@H](OC(=O)c2cc(O)c(O)c(O)c2)[C@@H](OC(=O)c2cc(O)c(O)c(O)c2)[C@@H]1OC(=O)c1cc(O)c(O)c(O)c1)c1cc(O)c(O)c(O)c1; test: as §1; summary of the method: as §2
[8] = system: Oc1cc(O)c2c(c1)O[C@H](c1ccc(O)c(O)c1)[C@H](O)[C@H]2c1c(O)cc(O)c2c1O[C@H](c1ccc(O)c(O)c1)[C@H](O)[C@H]2c1c(O)cc(O)c2c1O[C@H](c1ccc(O)c(O)c1)[C@H](O)C2; test: as §1; summary of the method: as §2
[9] = system: Oc1cc(O)c2c(c1)O[C@H](c1ccc(O)c(O)c1)[C@H](O)C2; test: as §1; summary of the method: as §2
O=C(O)c1cc(O)c(O)c(O)c1 [10] = test: as §1; summary of the method: as §2
[11] = system: O=C(OC[C@H]1O[C@@H](OC(=O)c2cc(O)c(O)c(O)c2)[C@H](O)[C@@H](OC(=O)c2cc(O)c(O)c(O)c2)[C@@H]1O)c1cc(O)c(O)c(O)c1; test: as §1; summary of the method: as §2
[12] = system: Oc1cc(O)c2c(c1)O[C@H](c1cc(O)c(O)c(O)c1)[C@H](O)C2; test: as §1; summary of the method: as §2
[13] = system: O=C1O[C@@H]2[C@@H](OC(=O)c3cc(O)c(O)c(O)c3-c3c1cc(O)c(O)c3O)[C@H](O)O[C@@H]1COC(=O)c3cc(O)c(O)c(O)c3-c3c(O)c(O)c4oc(=O)c5c(c(O)c(O)c6oc(=O)c3c4c65)-c3c(cc(O)c(O)c3O)C(=O)O[C@@H]21; test: as §1; summary of the method: as §2
[14] = system: O=c1oc2c(O)c(O)cc3c(=O)oc4c(O)c(O)cc1c4c23; test: (§3) Induction of H2O2-inactivated bovine milk lactoperoxidase pseudo-halogenating activity assessed as increase in hypothiocyanate formation by measuring substrate Kcat using thiocyanate as substrate by Lineweaver-Burk plot; summary of the method: as §2
[15] = system: Oc1cc(O)c2c(c1)O[C@@]1(c3ccc(O)c(O)c3)Oc3cc(O)c4c(c3[C@@H]2[C@H]1O)O[C@H](c1ccc(O)c(O)c1)[C@H](O)C4; test: as §3; summary of the method: as §2
[16] = system: O=C(O[C@@H]1Cc2c(O)cc(O)cc2O[C@@H]1c1cc(O)c(O)c(O)c1)c1cc(O)c(O)c(O)c1; test: as §3; summary of the method: as §2
[17] = system: O=C(/C=C/c1ccc(O)c(O)c1)O[C@@H]1C[C@](O)(C(=O)O)C[C@@H](O)[C@H]1O; test: as §3; summary of the method: as §2
COC(=O)c1cc(O)c(O)c(O)c1 [18] = test: as §3; summary of the method: as §2
[19] = system: Oc1cc(O)c2c(c1)O[C@H](c1ccc(O)c(O)c1)[C@H](O)[C@H]2c1c(O)cc(O)c2c1O[C@H](c1ccc(O)c(O)c1)[C@H](O)C2; test: as §3; summary of the method: as §2
[20] = system: O=C(OC[C@H]1O[C@@H](OC(=O)c2cc(O)c(O)c(O)c2)[C@H](OC(=O)c2cc(O)c(O)c(O)c2)[C@@H](OC(=O)c2cc(O)c(O)c(O)c2)[C@@H]1OC(=O)c1cc(O)c(O)c(O)c1)c1cc(O)c(O)c(O)c1; test: as §3; summary of the method: as §2
[21] = system: Oc1cc(O)c2c(c1)O[C@H](c1ccc(O)c(O)c1)[C@H](O)[C@H]2c1c(O)cc(O)c2c1O[C@H](c1ccc(O)c(O)c1)[C@H](O)[C@H]2c1c(O)cc(O)c2c1O[C@H](c1ccc(O)c(O)c1)[C@H](O)C2; test: as §3; summary of the method: as §2
[22] = system: Oc1cc(O)c2c(c1)O[C@H](c1ccc(O)c(O)c1)[C@H](O)C2; test: as §3; summary of the method: as §2
O=C(O)c1cc(O)c(O)c(O)c1 [23] = test: as §3; summary of the method: as §2
[24] = system: O=C(OC[C@H]1O[C@@H](OC(=O)c2cc(O)c(O)c(O)c2)[C@H](O)[C@@H](OC(=O)c2cc(O)c(O)c(O)c2)[C@@H]1O)c1cc(O)c(O)c(O)c1; test: as §3; summary of the method: as §2
[25] = system: Oc1cc(O)c2c(c1)O[C@H](c1cc(O)c(O)c(O)c1)[C@H](O)C2; test: as §3; summary of the method: as §2
[26] = system: O=C1O[C@@H]2[C@@H](OC(=O)c3cc(O)c(O)c(O)c3-c3c1cc(O)c(O)c3O)[C@H](O)O[C@@H]1COC(=O)c3cc(O)c(O)c(O)c3-c3c(O)c(O)c4oc(=O)c5c(c(O)c(O)c6oc(=O)c3c4c65)-c3c(cc(O)c(O)c3O)C(=O)O[C@@H]21; test: as §3; summary of the method: as §2
[27] = system: O=c1oc2c(O)c(O)cc3c(=O)oc4c(O)c(O)cc1c4c23; test: (§4) Induction of H2O2-inactivated bovine milk lactoperoxidase pseudo-halogenating activity assessed as increase in hypothiocyanate formation by measuring ratio of Kcat to Km for substrate using thiocyanate as substrate by Lineweaver-Burk plot; summary of the method: as §2
[28] = system: Oc1cc(O)c2c(c1)O[C@@]1(c3ccc(O)c(O)c3)Oc3cc(O)c4c(c3[C@@H]2[C@H]1O)O[C@H](c1ccc(O)c(O)c1)[C@H](O)C4; test: as §4; summary of the method: as §2
[29] = system: O=C(O[C@@H]1Cc2c(O)cc(O)cc2O[C@@H]1c1cc(O)c(O)c(O)c1)c1cc(O)c(O)c(O)c1; test: as §4; summary of the method: as §2
[30] = system: O=C(/C=C/c1ccc(O)c(O)c1)O[C@@H]1C[C@](O)(C(=O)O)C[C@@H](O)[C@H]1O; test: as §4; summary of the method: as §2
COC(=O)c1cc(O)c(O)c(O)c1 [31] = test: as §4; summary of the method: as §2
[32] = system: Oc1cc(O)c2c(c1)O[C@H](c1ccc(O)c(O)c1)[C@H](O)[C@H]2c1c(O)cc(O)c2c1O[C@H](c1ccc(O)c(O)c1)[C@H](O)C2; test: as §4; summary of the method: as §2
[33] = system: Oc1cc(O)c2c(c1)O[C@H](c1ccc(O)c(O)c1)[C@H](O)[C@H]2c1c(O)cc(O)c2c1O[C@H](c1ccc(O)c(O)c1)[C@H](O)[C@H]2c1c(O)cc(O)c2c1O[C@H](c1ccc(O)c(O)c1)[C@H](O)C2; test: as §4; summary of the method: as §2
[34] = system: Oc1cc(O)c2c(c1)O[C@H](c1ccc(O)c(O)c1)[C@H](O)C2; test: as §4; summary of the method: as §2
O=C(O)c1cc(O)c(O)c(O)c1 [35] = test: as §4; summary of the method: as §2
[36] = system: O=C(OC[C@H]1O[C@@H](OC(=O)c2cc(O)c(O)c(O)c2)[C@H](O)[C@@H](OC(=O)c2cc(O)c(O)c(O)c2)[C@@H]1O)c1cc(O)c(O)c(O)c1; test: as §4; summary of the method: as §2
[37] = system: Oc1cc(O)c2c(c1)O[C@H](c1cc(O)c(O)c(O)c1)[C@H](O)C2; test: as §4; summary of the method: as §2
[38] = system: O=C1O[C@@H]2[C@@H](OC(=O)c3cc(O)c(O)c(O)c3-c3c1cc(O)c(O)c3O)[C@H](O)O[C@@H]1COC(=O)c3cc(O)c(O)c(O)c3-c3c(O)c(O)c4oc(=O)c5c(c(O)c(O)c6oc(=O)c3c4c65)-c3c(cc(O)c(O)c3O)C(=O)O[C@@H]21; test: as §4; summary of the method: as §2

In the case of “Lactoperoxidase (Bos taurus) (from UniProt P80025)”, the Km [1] is reported as 0.3 µM, the Km [2] is reported as 12.7 µM and the Km [3] is reported as 0.32 µM. It also gave a Km [4] of 1.26 µM, a Km (COC(=O)c1cc(O)c(O)c(O)c1 [5]) of 1.24 µM and a Km [6] of 0.37 µM. The Km [7] was “Not Active”, the Km [8] was 8.41 µM and the Km [9] was 0.61 µM. The Km (O=C(O)c1cc(O)c(O)c(O)c1 [10]) was 177 µM, the Km [11] was 1.37 µM and the Km [12] was 0.32 to 0.81 µM. It also gave a Km [13] of 10.6 µM, a kcat [14] of 29.3 s⁻¹ and a kcat [15] of 60 s⁻¹. For the same substance, the kcat [16] was 13.9 s⁻¹, the kcat [17] was 60.6 s⁻¹ and the kcat (COC(=O)c1cc(O)c(O)c(O)c1 [18]) was 80.3 s⁻¹. The kcat [19] was 4.53 s⁻¹, the kcat [20] was “Not Active” and the kcat [21] was 6.43 s⁻¹. For the same substance, the kcat [22] was 41.4 s⁻¹, the kcat (O=C(O)c1cc(O)c(O)c(O)c1 [23]) was 30.9 s⁻¹ and the kcat [24] was 63.7 s⁻¹. For the same substance, the kcat [25] was 13.9 to 43.6 s⁻¹, the kcat [26] was 11.8 s⁻¹ and the kcat/Km [27] was 98.3 µM⁻¹ s⁻¹. For the same substance, the kcat/Km [28] was 4.74 µM⁻¹ s⁻¹, the kcat/Km [29] was 43.8 µM⁻¹ s⁻¹ and the kcat/Km [30] was 48.1 µM⁻¹ s⁻¹. It also gave a kcat/Km (COC(=O)c1cc(O)c(O)c(O)c1 [31]) of 64.7 µM⁻¹ s⁻¹, a kcat/Km [32] of 12.1 µM⁻¹ s⁻¹ and a kcat/Km [33] of 0.8 µM⁻¹ s⁻¹. It also gave a kcat/Km [34] of 68.4 µM⁻¹ s⁻¹, a kcat/Km (O=C(O)c1cc(O)c(O)c(O)c1 [35]) of 0.2 µM⁻¹ s⁻¹ and a kcat/Km [36] of 50.3 µM⁻¹ s⁻¹. For the same substance, the kcat/Km [37] was 53.7 µM⁻¹ s⁻¹ and the kcat/Km [38] was 1.1 µM⁻¹ s⁻¹.
